Activity calls are given as the source filed them. No cut-off for these calls is given here.
Key:
Bacillus subtilis [1] = assay: Antimicrobial activity against Bacillus subtilis incubated in dark for 3 hrs by disk diffusion method; type: functional
Outline: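 Nutrient agar (0.3% beef extract, 0.5% peptone, 0.1% dipotassium hydrogen phosphate, 1.5% agar) seeded with B. subtilis broth culture. Duplicate control plate kept unirradiated at 37 °C overnight in the incubator. Read-out is the size of the inhibition zones.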

Bacillus subtilis [2] = assay: Phototoxicity against Bacillus subtilis after 3 hrs irradiated with UV light by disk diffusion method; type: functional
Outline: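 B. subtilis broth culture on nutrient agar (0.3% beef extract, 0.5% peptone, 0.1% K2HPO4, 1.5% agar). Plates held in the dark at 37 °C for 3 h so compounds diffuse through the agar. Uncovered dishes then exposed to 365 nm UV for 20 min and reincubated in the dark at 37 °C overnight. Photosensitizing activity read as inhibition zones.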

Nucleic Acid = assay: Binding affinity to DNA; type: nucleic-acid assay

SMILES | inhibition zone (IZ) (Bacillus subtilis [1]) [mm] | inhibition zone (IZ) (Bacillus subtilis [2]) [mm] | Activity (Nucleic Acid)
O=c1cc(-c2ccccc2)c2cc3c(cc2o1)oc1ccccc13 | 10 | 13 | Active
O=c1cc(-c2ccccc2)c2ccc3oc4ccccc4c3c2o1 | 13 | 14 | Active
O=c1cc(-c2ccccc2)c2cc3c4c(oc3cc2o1)CCCC4 | 9 | 7 | 
Cc1cc(=O)oc2ccc3oc4ccccc4c3c12 | 11 | 14 | Active
COc1c2occc2cc2ccc(=O)oc12 [METHOXSALEN] |  | 12 | 
O=c1cc(-c2ccccc2)c2ccc3oc4c(c3c2o1)CCCC4 |  | 5 | 
Cc1cc(=O)oc2cc3c(cc12)oc1ccccc13 | 12 | 16 | Active

Reference: ChEMBL document CHEMBL1152862, “Tetrahydrobenzo- and benzofurobenzopyrones as a new class of potential photoreagents toward DNA” (2009)
